These results are taken from ChEMBL document CHEMBL1122156, “A comparison of the inhibitory action of 5-(substituted-benzyl)-2,4-diaminopyrimidines on dihydrofolate reductase from chicken liver with that from bovine liver” (J Med Chem, 1982).

In assay [1] the target is T1, Dihydrofolate reductase (Gallus gallus) (UniProt P00378).
T1 sequence (whole entry): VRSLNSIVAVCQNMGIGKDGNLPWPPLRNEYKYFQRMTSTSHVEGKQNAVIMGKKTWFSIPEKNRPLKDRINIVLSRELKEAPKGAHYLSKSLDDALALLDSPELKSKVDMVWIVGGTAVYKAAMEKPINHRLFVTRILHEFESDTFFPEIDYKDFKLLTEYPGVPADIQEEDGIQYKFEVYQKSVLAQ

Assay [2] has as its target T2, Dihydrofolate reductase (Bos taurus) (UniProt P00376).
T2 sequence (whole entry): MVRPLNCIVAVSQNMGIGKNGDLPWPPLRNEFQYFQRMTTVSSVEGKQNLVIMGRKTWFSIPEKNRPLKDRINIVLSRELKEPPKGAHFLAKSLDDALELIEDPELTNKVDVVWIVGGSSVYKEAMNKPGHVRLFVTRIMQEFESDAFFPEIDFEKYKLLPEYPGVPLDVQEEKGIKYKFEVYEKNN

The target in assay [3] is T1, Dihydrofolate reductase (Gallus gallus). Description: Inhibitory activity against chicken Dihydrofolate reductase at pH 7.2. Summed up:
(§1)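 DHFR from chicken liver and from bovine liver, each assayed at pH 7.2 by the group's earlier-reported inhibition procedure. Potency is expressed as an apparent inhibition constant, reported as log(1/Ki app).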

For assay [4], the target named is T2, Dihydrofolate reductase (Bos taurus). Kind of assay: Inhibitory activity against bovine liver Dihydrofolate reductase at pH 7.2. Summed up:
as §1

On to `Nc1ncc(Cc2ccccc2)c(N)n1`, for which, in assay [1], the Log 1/Ki app was found to be 4.71. For the compound `Nc1ncc(Cc2cccc(I)c2)c(N)n1`, the results for the Log 1/Ki app in assay [2] and in assay [1] were 6.15 and 4.79, respectively. Compound `Nc1ncc(Cc2cccc(F)c2)c(N)n1` had a Log 1/Ki app in assay [1] of 4.7.

With `COc1ccc(Cc2cnc(N)nc2N)cc1OC`, the Log 1/Ki app in assay [2] was determined as 5.66; in assay [1], 4.46.

The compound `Cc1cccc(Cc2cnc(N)nc2N)c1` had a Log 1/Ki app in assay [1] of 4.72. `COCCOc1cccc(Cc2cnc(N)nc2N)c1`: the Log 1/Ki app in assay [3] came to 4.83; in assay [4], 5.58. In assay [1], `COc1ccc(Cc2cnc(N)nc2N)cc1C(F)(F)F` yielded a Log 1/Ki app of 4.99.

In assay [1], `CCCCOCc1cccc(Cc2cnc(N)nc2N)c1` returned a Log 1/Ki app of 5.17. In assay [1], `Nc1ncc(Cc2ccc([N+](=O)[O-])cc2)c(N)n1` displayed a Log 1/Ki app of 4.37. With `Nc1ncc(Cc2cc(O)cc(O)c2)c(N)n1`, the Log 1/Ki app in assay [4] was found to be 3.39. As to `CCCCCCCOc1ccc(Cc2cnc(N)nc2N)cc1`, in assay [4], the Log 1/Ki app was determined as 5.45.

The compound `Nc1ncc(Cc2ccc(F)cc2)c(N)n1` registered a Log 1/Ki app in assay [1] of 4.79.

Consider `Nc1ncc(Cc2ccc(OC(F)(F)F)cc2)c(N)n1`, for which the Log 1/Ki app in assay [2] was 5.42; in assay [1], 4.26.

In turn, `CC(=O)Nc1ccc(Cc2cnc(N)nc2N)cc1` returned a Log 1/Ki app in assay [1] of 4.26. In turn, `Nc1ncc(Cc2cccc(Cl)c2)c(N)n1` yielded a Log 1/Ki app in assay [1] of 5.01. On the same count and under the same terms, to `COCCOc1c(OC)cc(Cc2cnc(N)nc2N)cc1OC` belongs 3.64; to `CN(C)c1ccc(Cc2cnc(N)nc2N)cc1`, 4.01.
